# AI-2 QS mod: modulates the Vibrio harveyi AI-2 quorum sensing system; Vibrio harveyi JMH597 AI-2 luminescence/OD600 ratio, 9 h; hits give low values; strain lacks LuxN and CqsS sensors; 0 = neutral-control median; activity change, % at 7.5 µM; 300,000 tested, 0.4% active; AID 2094; in the data active = activity change below about -75%, passing the limit was not always enough; inconclusive = no clear call, values can overlap the other calls;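 also: luminescence divided by OD600 gain over 9 h not by final OD600 alone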
# hERG protect: hERG (human) protection from proarrhythmic block. 310,000 tested, 0.51% active. CHO-hERG, FluxOR thallium flux, dofetilide IC70 present. activation (rescue from dofetilide block), less the hit threshold, % at 10 µM. Q12809;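 active = activation above the mean of controls blocked by dofetilide plus 5 SD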;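 also: thallium influx through hERG after potassium depolarization seen as dye fluorescence rise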
# KCNQ1 pot: potentiators or activators of human KCNQ1 potassium channel; P51787; 310,000 tested, 0.35% active; CHO-K1 KCNQ1, thallium flux FluxOR fluorescence; hits give high values; B-score at 10 µM; AID 2648;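 active = fluorescence ratio B-score, a plate-corrected score, at least three library SD, with initial intensity B-score within 5 SD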
#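 Assay system: stable KCNQ1 CHO-K1 line; medium: assay buffer, equal DMSO in all wells; timing: 90 min dye loading and 20 min compound exposure, both at room temperature; technique: kinetic FluxOR thallium fluorescence, 10-s 1-Hz baseline, 110-s post-stimulus read; read-out basis: B score of baseline-normalized fluorescence ratio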
# KCNQ1 block: blocks the human KCNQ1 potassium channel; P51787; CHO-K1 KCNQ1, FluxOR thallium flux fluorescence; hits give high values; B-score at 10 µM; 310,000 tested, 1.3% active;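 active = compounds whose thallium flux B-score, printed positive for inhibition, exceeds three library SD while starting fluorescence stays within three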;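 also: channel opened by potassium depolarization with thallium stimulus after 20 min compound exposure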
# Mot1-301 SUMO: blocks SUMOylation pathway, rescuing yeast Mot1-301 growth; AID 2716; growth rescue, % at 18.8 µM; S. cerevisiae Mot1-301 growth rescue, ATP luminescence, 38.5C; percent above DMSO median, 100 means doubled; 320,000 tested, 1% active;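 active = every valid replicate shows activation above 250% relative to neutral control wells; inactive = the rest, any valid replicate at or below 250%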;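 also: OY570 slx delta 5 strain wells were the positive control but not used for scaling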
# Cl transport mod: modulates chloride dependent transport by human KCC2 | KCC2 cells, thallium flux FluoZin-2 fluorescence | B-score of Tl+ flux slope (higher = more flux/activation; lower = inhibition) at 10 µM | 190,000 tested, 2.2% active | AID 1456;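 active = thallium flux slope and its plate-corrected score both differing from the plate sample mean at a set confidence after two filtering rounds, in either direction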;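 also: slope of fluorescence scaled to starting intensity during 10 to 20 s after thallium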
# KCC2 sec1: KCC2 (human) modulation, secondary assay; normalised thallium flux (F/F0 slope) at 10 µM; shares compounds with Cl transport mod; HEK293-KCC2, thallium flux, FluoZin2 fluorescence; hits give high values; 3,700 tested, 15% active; AID 1713;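 active = thallium flux slope above the same plate's solvent-only control mean plus 3 SD; inconclusive = the two replicate wells disagree; inactive = no significant difference from solvent-only control wells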
# KCC2 bumet counter: bumetanide-insensitive thallium flux in KCC2 cells with ouabain, counter-screen; AID 1714; HEK293-KCC2 + bumetanide/ouabain, thallium flux FluoZin2; hits give high values; normalized thallium flux at 10 µM; shares compounds with Cl transport mod; 3,700 tested, 49% active;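 active = thallium entry rate above the same plate's blocked-transporter control wells by more than 3 SD; inconclusive = the two repeat wells disagree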;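 also: raw slope of fluorescence over initial fluorescence between 10 and 20 s after thallium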
# KCC2 secondary2: confirmation of human KCC2 transport modulators | shares compounds with Cl transport mod | HEK293-KCC2, thallium flux FluoZin2 fluorescence; actives lie on both sides; F/F0 rise rate, 10–20 s post-thallium | normalized thallium flux at 10 µM | 3,700 tested, 23% active;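 active = thallium flux slope more than 3 SD above or below the plate's solvent-only control mean, mostly below; inconclusive = the two repeat wells disagreed; inactive = no significant shift from solvent-only controls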;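 also: raw slope with 0.1% DMSO as baseline and bumetanide as block control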
# HEK counter1: counter-screen for KCC2 modulators: effect in parental HEK293 cells; shares compounds with Cl transport mod; thallium flux FluoZin2, ouabain; baseline-ratio fluorescence slope, 10–20 s after thallium; thallium flux rate (normalised fluorescence) at 10 µM; 3,700 tested, 46% active; AID 1716;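 active = thallium flux rate significantly above the same plate's solvent-only control wells, beyond their mean plus 3 SD; inconclusive = the two replicate wells gave conflicting results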
# KCC2 retest ouab: confirmation of human KCC2 modulators with ouabain; 3,700 tested, 48% active; HEK293-KCC2, thallium flux FluoZin2 fluorescence; bidirectional: low = inhibitor, high = activator; shares compounds with Cl transport mod; raw Tl+ flux slope (below DMSO = inhibition, above = activation) at 10 µM;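 active = thallium flux slope beyond 3 SD from same-plate DMSO control mean in most replicates, usually higher, sometimes lower; inconclusive = repeat tests gave conflicting results; inactive = no significant difference from controls in most replicates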;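 also: slope of initial-normalized fluorescence between seconds 10 and 20 after thallium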
# HEK counter2: acts in parental HEK cells, second KCC2 counter-screen; HEK293 parental, thallium flux FluoZin-2 fluorescence slope; AID 1718; thallium flux slope at 10 µM; 3,700 tested, 33% active; shares compounds with Cl transport mod;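 active = thallium flux slope above the same plate's solvent-control mean plus 3 SD in both duplicate wells; inconclusive = duplicate wells that disagreed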;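 also: run without ouabain in cells lacking the KCC2 cotransporter; slope of fluorescence scaled to its starting value between 10 and 20 s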
# * = called active by the depositor; i = inactive; ? = inconclusive; . = not tested or not shown. A selection: hits, their analogues and other compounds. The true share with any hit is near 4.2%.
SMILES,AI-2 QS mod,hERG protect,KCNQ1 pot,KCNQ1 block,Mot1-301 SUMO,Cl transport mod,KCC2 sec1,KCC2 bumet counter,KCC2 secondary2,HEK counter1,KCC2 retest ouab,HEK counter2
O=C(N/N=C1\CCCc2ccccc21)c1cccc(Br)c1,18,-8,i,i,-1,5.9*,?,0.022*,0.029,0.011*,?,?
CCSc1nc2c(cnn2-c2ccccc2)c(=O)n1N,6,-6,i,i,221,4.6*,0.01,0.02*,0.031,0.01*,0.034*,0.011*
O=c1c2ccccc2nc2c3ccccc3c(NCCN3CCOCC3)nn12,10,-20,i,i,27,-0.087,.,.,.,.,.,.
COc1cccc(Cn2cnc3c(NS(=O)(=O)c4ccc(Cl)cc4)c(C)c(C)cc32)c1,12,-7,i,i,-34,.,.,.,.,.,.,.
NC(=O)CC(NC(=O)Cc1ccc(Br)cc1)c1ccc(NCCc2ccc(F)cc2)c([N+](=O)[O-])c1 (configuration not stated),10,-9,i,i,-6,-3*,0.017,0.0039,?,?,0.014,0.0096
N#C/C(=C\c1ccc(O)cc1)C(=O)N1CCCC1,5,-8,i,i,-8,0.83,.,.,.,.,.,.
Cc1c(C(=O)N/N=C/c2cccnc2)nnn1-c1nonc1N,17,-4,i,i,9,.,.,.,.,.,.,.
O=C(NCCCc1ccc(F)cc1)C1CCC(=O)N(CCCN2CCCC2=O)C1 (configuration not stated),16,-1,i,i,-4,.,.,.,.,.,.,.
O=C1Nc2ccccc2S/C1=C/Nc1cccc(Cl)c1,36,-16,i,i,.,.,0.017,?,0.029,0.0071,0.015*,0.0097
O=C(Nc1cccnc1)c1ccc(COc2ccccc2Cl)o1,14,-1,i,i,152,-8.1*,0.0061,?,0.022*,0.0077,?,0.011
O=C(CCNC(=O)c1ccc([N+](=O)[O-])cc1)Oc1ccc(F)c(F)c1,.,.,.,.,-1,.,.,.,.,.,.,.
O=C(CN(c1cc(Cl)ccc1Cl)S(=O)(=O)c1ccccc1)N1CCOCC1,10,-12,i,i,0,.,.,.,.,.,.,.
Cc1ccc(/C=N\NC(=O)c2ccc3c(c2)OCO3)o1,20,-6,i,i,241,.,.,.,.,.,.,.
O=C(NCCOc1ccccc1)c1ccc2c(c1)S(=O)(=O)c1cc(Cl)ccc1C2=O,.,.,.,.,-4,.,.,.,.,.,.,.
O=C(CSc1nnc(-c2cccs2)n1CC1CCCO1)c1cc2ccccc2o1 (configuration not stated),15,-11,i,i,0,-3.3*,0.0058,0.0049,0.027,0.007,0.017,0.0098
CCOC(=O)N1CCN(C(=O)COC(=O)c2cc(Cl)cc(Cl)c2)CC1,.,.,.,.,11,.,.,.,.,.,.,.
COC(=O)c1c(NC(=S)Nc2ccccc2Cl)sc(C)c1C,15,2,i,i,-15,6.3*,0.013*,0.022*,0.03,0.014*,?,0.012*
CCOC(=O)N1CCN(C(=O)CSc2ccc(C(=O)OC)cc2[N+](=O)[O-])CC1,1,-5,i,i,1,.,.,.,.,.,.,.
Cc1occc1-c1nnc(SCC(=O)NC2CCC(C)CC2)o1 (configuration not stated),.,.,.,.,17,.,.,.,.,.,.,.
Clc1ccc(Oc2nc(N3CCOCC3)nc(N3CCOCC3)n2)cc1,10,-7,i,i,3,7.6*,0.0091,0.0068,0.03,0.0074,0.021,?
CN(C(=O)COC(=O)C(C)(C)Oc1ccc(Cl)cc1)c1c(N)n(Cc2ccccc2)c(=O)[nH]c1=O,36,-6,i,i,10,.,.,.,.,.,.,.
O=C(Cn1c(=O)n(Cc2ccco2)c(=O)c2c3c(sc21)CCCCC3)c1ccccc1,44,-5,i,i,-14,0.23,.,.,.,.,.,.
O=S(=O)(NC(=S)NC1CCCCC1)c1ccc(Cl)cc1,43,5.5*,i,i,0,11*,0.017,0.02*,0.032,0.02*,0.025*,0.022*
O=C(Nc1nc2ccc(S(=O)(=O)N3CCCCC3)cc2s1)c1ccncc1,23,-8,i,i,-5,-6.2*,0.0068,0.0048,0.032,0.0071,0.02,0.0098
O=C(O)/C=C/c1ccc(-n2ccnc2)cc1,-18,-9,i,i,-7,-1.1,.,.,.,.,.,.
SMILES,AI-2 QS mod,hERG protect,KCNQ1 pot,KCNQ1 block,Mot1-301 SUMO,Cl transport mod,KCC2 sec1,KCC2 bumet counter,KCC2 secondary2,HEK counter1,KCC2 retest ouab,HEK counter2
O=C(NC1CCCC1)C(c1ccccc1)N(Cc1ccc2c(c1)OCO2)C(=O)Cc1cccs1 (configuration not stated),7,2,i,i,-12,0.38,.,.,.,.,.,.
O=C(NCc1ccc2c(c1)OCO2)c1ccc(COc2cc(Cl)ccc2Cl)o1,14,-11,i,i,170,-5.7*,0.0077,0.0043,0.023*,0.0069,0.015*,0.0095
CCn1nnc(NC(=S)NC(=O)c2ccc(-c3cccc(Cl)c3)o2)n1,23,-5,i,i,37,67*,?,0.085*,0.065*,0.057*,0.066*,0.054*
COC(=O)c1ccccc1NC(=O)c1cc2sccc2n1C,17,-9,i,i,-3,8.3*,0.016,0.0048,0.029,0.0079,0.017,0.011
CCC(NS(=O)(=O)c1ccc2c(c1)Cc1cc(S(=O)(=O)NC(CC)C(=O)O)ccc1-2)C(=O)O (configuration not stated),21,-6,i,i,-9,.,.,.,.,.,.,.
CSc1cccc(NC(=O)C2CCN(S(=O)(=O)c3ccc(F)cc3)CC2)c1,16,-1,i,i,30,.,0.0077,0.0053,0.034,0.0044,?,0.01
